Assay outcomes deposited in PubChem BioAssay by Johns Hopkins Ion Channel Center.
Hits are enriched below; roughly 3.5% of the tested compounds scored in any of these assays.
RGS4 pot: potentiators or activators of RGS4; 0.92% of 310,000 active; HEK293 M3R/inducible RGS4, carbachol calcium flux Fluo4; hits give low values; AID 463111; B-score at 10 µM;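 active = B-score of the integrated calcium signal more than 4 SD below the library mean, with starting fluorescence not abnormally high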;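 also: negative B-score means reduced calcium response which marks RGS4 activation or potentiation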
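Material: Inducible-RGS4 HEK293 cells carrying M3 receptor; also added: carbachol at ECmax as muscarinic agonist stimulus; incubation: compound preincubation 20 min at room temperature before agonist; signal: Fluo4-AM (2 µM) calcium-flux fluorescence, kinetic read; measure: integrated calcium ratio converted to B score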
MrgX1 antag: antagonists of human MrgX1 receptor. Q96LB2. MRGX1-HEK293 calcium flux, Fluo-4, BAM8-22 antagonism; hits give low values. B-score at 10 µM. 1.3% of 310,000 active. AID 588676;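 active = calcium-response B-score plate-corrected more than 3 library SD below zero, starting fluorescence within 5 deviations, no agonist response on first addition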;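 also: peak minus trough fluorescence over baseline after final BAM8-22 challenge near maximal dose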
Target sequence (Q96LB2 whole entry, looked up): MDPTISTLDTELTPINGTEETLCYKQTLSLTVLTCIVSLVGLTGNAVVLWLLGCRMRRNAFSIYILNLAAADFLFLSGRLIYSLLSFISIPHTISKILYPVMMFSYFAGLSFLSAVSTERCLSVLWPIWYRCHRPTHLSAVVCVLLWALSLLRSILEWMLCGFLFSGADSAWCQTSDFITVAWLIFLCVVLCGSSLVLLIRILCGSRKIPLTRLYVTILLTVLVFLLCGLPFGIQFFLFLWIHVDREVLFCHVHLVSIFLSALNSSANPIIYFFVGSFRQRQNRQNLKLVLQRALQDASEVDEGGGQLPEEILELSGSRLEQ
RGS4 inh: human RGS4 inhibition | AID 463165 | B-score at 10 µM | 0.45% of 310,000 active | HEK293 M3R/RGS4 inducible, Fluo-4 calcium flux; hits give high values; triggered by carbachol at its EC20 | P49798;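 active = B-score, a plate-corrected calcium signal, over three deviations above library mean, with baseline fluorescence within five deviations of library mean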;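 also: RGS4 expression induced by doxycycline in cells with stable M3 receptor; B-score is computed from the integrated fluorescence ratio over baseline after carbachol; higher B-score means a larger calcium signal and so more RGS4 inhibition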
Target sequence (P49798 whole entry, looked up): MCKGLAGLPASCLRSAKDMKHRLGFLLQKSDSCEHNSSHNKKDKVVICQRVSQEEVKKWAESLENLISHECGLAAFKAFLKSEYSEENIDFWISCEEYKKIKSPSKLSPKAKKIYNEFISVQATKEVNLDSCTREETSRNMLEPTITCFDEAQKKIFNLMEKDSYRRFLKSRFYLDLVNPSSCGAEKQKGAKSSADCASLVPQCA
MrgX1 PAM: human MrgX1 positive allosteric modulation, primary screen. Q96LB2. MrgX1-HEK293, Fluo-4 calcium flux, FDSS; hits give high values. B-score at 10 µM. 0.63% of 310,000 active;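 active = plate-corrected calcium response at least 3 library SD above typical, normal starting fluorescence, not activating the receptor alone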;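 also: compound read alongside a low EC10 to EC30 dose of BAM8-22 agonist; peak minus trough fluorescence over baseline measured at the second addition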
MrgX1 agonist: agonists of human MrgX1 receptor; 0.44% of 310,000 active; MrgX1-HEK293 cells, Fluo-4 calcium fluorescence, agonist mode; hits give high values; B-score at 10 µM;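 active = calcium response B-score plate-corrected fluorescence ratio at least 3 library SD, with starting fluorescence B-score inside 5 SD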
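Test system: Stable human MrgX1 HEK293 cell line | Schedule: Overnight plating before 1 h dye loading | Read-out basis: Baseline-normalised fluorescence change ratio, B-scored | Detection: Kinetic calcium dye fluorescence, Fluo-4 NW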
An asterisk follows results filed as active; i = inactive; . = not tested or not shown.

SMILES	RGS4 pot	MrgX1 antag	RGS4 inh	MrgX1 PAM	MrgX1 agonist
O=c1c2ccccc2c(/C=N/c2nnc(Cc3ccccc3)s2)c(O)n1-c1ccc(Cl)cn1	i	i	i	16*	i
CCOC(=O)C1=C(N)n2c(s/c(=C/c3ccco3)c2=O)=C(C(=O)OC)C1c1ccco1 (configuration not stated)	i	-5.7*	i	i	i
COc1ccc(-n2c(NC(=O)c3ccco3)c(C#N)c3nc4ccccc4nc32)cc1	i	i	i	7.1*	i
O=C(Nc1cccc(Cl)c1)Nc1csc([N+](=O)[O-])c1	i	i	i	i	i
Cc1cccn2c(=O)c(C=O)c(Cl)nc12	i	i	i	i	i
COc1ccc(S(=O)(=O)N2CCN(C(=O)c3cc(-c4ccc(Br)cc4)n[nH]3)CC2)cc1OC	-7*	i	i	i	i
CCCCSc1nc2sc3c(c2c(=O)n1-c1ccccc1)CCN(C)C3	-7.3*	i	i	i	i
Cc1cccc(Oc2ccc(Cl)cc2N)c1	i	i	i	i	i
CCC(=NCc1ccc(Cl)c(Cl)c1)c1nc(-c2ccco2)oc1O	-7.1*	i	i	i	i
COc1ccc(CCNc2nc(-c3cccnc3)nc3ccccc23)cc1OC	i	i	i	i	i
C#CCOC(=O)Nc1cccn(Cc2c(Cl)cccc2Cl)c1=O	i	i	i	i	i
Cn1c(=O)c2c(nc(SCCN3CCCCC3)n2Cc2ccc(Cl)cc2)n(C)c1=O	-7*	i	i	i	i
Cc1cc(C(=O)COC(=O)CC2Sc3ccccc3NC2=O)c(C)n1-c1cccc(C(F)(F)F)c1 (configuration not stated)	-8.2*	i	i	i	i
COc1ccc(NC(=O)NC23CC4(C)CC(C)(CC(C)(C4)C2)C3)cc1OC	i	i	i	i	i
CCN(CC)CCCCCC(=O)Nc1ccccc1C(=O)Nc1ccccc1	i	i	i	i	i
CCCCCOc1ccc(C(=O)CCN2CCOCC2)cc1	i	i	i	i	i
O=C(NC1CCN(Cc2ccccc2)CC1)c1ccccc1OCc1ccccc1Cl	i	i	i	10*	i
COc1ccccc1NC(=O)CCC(=O)N(Cc1ccc(OC)c(OC)c1)c1nccs1	i	-7.4*	i	i	i
CN(CCC1CCOCC1)C(=O)CC1C(=O)NCCN1Cc1ccccc1F (configuration not stated)	i	i	i	i	i
O=C(Cc1ccc(F)cc1)Nc1nc(-c2ccc(F)c(F)c2)cs1	i	i	i	i	i
COc1cccc(C(=O)NNC(=O)Cc2ccc(Cl)cc2)c1	i	-7*	i	i	i
Cn1nc(-c2ccc(C(=O)NC3CCCCC3)cc2)c2ccccc2c1=O	i	i	i	9.5*	i
NC(=O)CN1C(=O)C(O)(CC(=O)/C=C\c2ccc3c(c2)OCO3)c2ccccc21 (configuration not stated)	i	i	i	i	i
CCOc1ccc(N2CC(C(=O)Nc3nnc(C4CCCCC4)s3)CC2=O)cc1 (configuration not stated)	i	i	i	i	i
CC1Cc2ccccc2N1Cc1ccc([N+](=O)[O-])cc1 (configuration not stated)	i	i	i	i	i
SMILES	RGS4 pot	MrgX1 antag	RGS4 inh	MrgX1 PAM	MrgX1 agonist
CCN(CC)c1nc2c(c(=O)n(C)c(=O)n2C)n1CCCc1ccccc1	i	i	i	i	i
O=C(NCc1ccco1)C1CCCN1C(=O)Nc1ccccc1 (configuration not stated)	i	i	i	i	i
CCCN(CC(=O)Nc1ccccc1C)C(=O)C1CCN(C(=O)Nc2ccccc2)CC1	i	i	i	i	i
CN(C)c1ccc(/C=N/n2c(-c3cccnc3)n[nH]c2=S)cc1	i	i	i	i	i
CCc1ccc(OCC(=O)NNC(=O)Cc2ccc(S(=O)(=O)N3CCOCC3)s2)cc1	i	-6.9*	i	i	i
Cc1nnc(SCc2cc(=O)[nH]c(/N=C(\N)Nc3ccccc3Sc3ccccc3)n2)s1	-7.4*	i	i	i	i
Cc1c(/C=N/NC(N)=O)c2ccccn2c1C(=O)c1ccncc1	i	i	i	i	i
COc1c(C(CC(C)C)OC(C)=O)ccc2c1C(=O)OCc1cc(C)cc(O)c1O2 (configuration not stated)	i	i	i	i	i
Brc1ccc(-c2csc(Nc3nc(-c4ccc(Br)cc4)cs3)n2)cc1	i	-4.5*	i	i	i
CC(CCCN(C)C)C(Cc1ccccc1)c1ccccc1 (configuration not stated)	-7.8*	i	i	i	i
Cc1ccc(S(=O)(=O)c2c(C)cc(C)nc2Oc2cccc(C(F)(F)F)c2)cc1	-8.2*	i	i	i	i
CCN(CC)CC(=O)N1c2ccccc2Sc2ccc(Cl)cc21	-9.8*	i	i	i	i
CC(C)N1CCc2c(sc(NC(=O)c3cc(-c4cccs4)nc4ccccc34)c2C(N)=O)C1	-11*	i	i	i	i
Cc1cc(C(=O)NNC(=O)c2sccc2C)c(C)o1	i	i	i	i	i
CCCn1c(SCC(N)=O)nc2c(c1=O)C1(CCCC1)Cc1ccccc1-2	i	i	i	i	i
COc1ccc(C2=NN(c3nc(C(=O)O)cs3)C(O)(C(F)(F)F)C2)c(OC)c1 (configuration not stated)	i	-6.5*	i	i	i
COc1ccc(S(=O)(=O)N2CCCC(C(=O)N3CCOCC3)C2)cc1OC (configuration not stated)	i	i	i	i	i
COC(=O)c1ccccc1SC(CC(=O)c1ccccc1)c1ccc(F)cc1 (configuration not stated)	-7.1*	i	i	i	i
O=C(/C=C/c1cccc([N+](=O)[O-])c1)c1ccco1	i	i	i	i	56*
c1ccc(C2OC3c4cccc5cccc(c45)C3N2c2ccccc2)cc1 (configuration not stated)	i	i	i	i	34*
CN(C)CCCN(Cc1ccccc1)C(=S)Nc1ccc(SC(F)F)cc1	-7.3*	i	i	i	i
Cc1ccc(S(=O)(=O)Nc2c(Cl)c(Cl)c(O)c3ccccc23)cc1	i	i	5.5*	i	i
